Assay [1] relates to Nucleic Acid. The assay is described as follows: Inhibitory effect on the activity of calf thymus DNA polymerase alpha was determined by inhibitory dose curves. The assay is classed as nucleic-acid assay, Bos taurus. In short, it runs like this: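 Calf thymus DNA pol α (immunoaffinity-purified), 0.05 units, with poly(dA)/oligo(dT)12-18 template-primer and dTTP substrate. Compounds in DMSO at various concentrations, sonicated 30 s, then preincubated with enzyme in 50 mM Tris–HCl pH 7.5, 1 mM DTT, 50% glycerol, 0.1 mM EDTA at 0 °C for 10 min before addition to the reaction mix. Activity without compound was set as 100%, and IC50 was read from dose–response curves.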

Assay [2] deals with T1, DNA polymerase beta (Rattus norvegicus, UniProt P06766). The assay is described as follows: Inhibitory effect on the activity of rat DNA polymerase beta was determined by inhibitory dose curves. An outline of the steps: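 Rat DNA pol β, 0.05 units, with poly(dA)/oligo(dT)12-18 template-primer and dTTP substrate. Compounds in DMSO at various concentrations, sonicated 30 s, then preincubated with enzyme in 50 mM Tris–HCl pH 7.5, 1 mM DTT, 50% glycerol, 0.1 mM EDTA at 0 °C for 10 min before addition to the reaction mix. Activity without compound was set as 100%, and IC50 was read from dose–response curves.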

Assay [3] concerns the target Nucleic Acid. Put plainly: Inhibition constant at a concentration of 25 uM on calf DNA polymerase alpha as a function of template primer dose. The class given is nucleic-acid assay, Bos taurus. An outline of the steps:
(§1)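 Calf thymus DNA pol α (immunoaffinity-purified), 0.05 units. Compound in DMSO, sonicated 30 s, preincubated with enzyme in 50 mM Tris–HCl pH 7.5, 1 mM DTT, 50% glycerol, 0.1 mM EDTA at 0 °C for 10 min. Activity measured varying poly(dA)/oligo(dT)12-18 (2/1) template-primer or dTTP nucleotide substrate. Km and Vmax were taken from double reciprocal plots and Ki from Dixon plots.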

In assay [4] the target is T1, DNA polymerase beta. Put plainly: Inhibition constant at a concentration of 5 uM on rat DNA polymerase beta as a function of nucleotide substrate concentration. In short, it runs like this: (§2)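 Rat DNA pol β (0.05 units final) with poly(dA)/oligo(dT)12-18 (2/1) as template-primer and dTTP as nucleotide substrate. Inhibitor was dissolved in DMSO, sonicated 30 s, then preincubated with enzyme at 0 °C for 10 min in 50 mM Tris-HCl pH 7.5, 1 mM DTT, 50% glycerol and 0.1 mM EDTA. The mix was added to standard reactions with template-primer or dTTP varied. Ki came from double-reciprocal and Dixon plots.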

For assay [5], the target named is T1, DNA polymerase beta. The assay is described as follows: Inhibition constant at a concentration of 5 uM on rat DNA polymerase beta as a function of template primer dose. In short, it runs like this:
as §2

Assay [6] concerns the target Nucleic Acid. Put plainly: Inhibition constant at a concentration of 25 uM on calf DNA polymerase alpha as a function of nucleotide substrate concentration. The class given is nucleic-acid assay, Bos taurus. In short, it runs like this:
as §1

The target in assay [7] is Nucleic Acid. Put plainly: Inhibitory effect on the activity of mammalian DNA polymerase alpha was determined by inhibitory dose curves. The assay is classed as nucleic-acid assay, Bos taurus. An outline of the steps:
(§3)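 Calf thymus pol α (immunoaffinity-purified) and rat pol β, 0.05 units each final, with poly(dA)/oligo(dT)12–18 (2/1) and dTTP. Compounds in DMSO, sonicated 30 s, then preincubated with enzyme at 0 °C for 10 min in 50 mM Tris–HCl pH 7.5, 1 mM DTT, 50% glycerol, 0.1 mM EDTA. Mixtures added to standard reactions; activity without compound taken as 100%. IC50 from dose–response curves.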

In assay [8] the target is T1, DNA polymerase beta. Put plainly: Inhibition constant at a concentration of 10 uM on rat DNA polymerase beta as a function of nucleotide substrate concentration. An outline of the steps:
(§4)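 Kinetic runs used calf thymus pol α or rat pol β (0.05 units each) preincubated with compound at 0 °C for 10 min in Tris–HCl pH 7.5/DTT/glycerol/EDTA buffer. Either poly(dA)/oligo(dT)12–18 (2/1) template-primer or dTTP substrate was varied. Km and Vmax came from double reciprocal plots, Ki from Dixon plots.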

The target in assay [9] is Nucleic Acid. The assay is described as follows: Inhibition constant at a concentration of 5 uM on calf DNA polymerase alpha as a function of nucleotide substrate concentration. The assay is classed as nucleic-acid assay, Bos taurus. In short, it runs like this: as §4
The target of assay [10] is T1, DNA polymerase beta. Put plainly: Inhibitory effect on the activity of mammalian DNA polymerase beta was determined by inhibitory dose curves. An outline of the steps:
as §3

Assay [11] deals with Nucleic Acid. Put plainly: Inhibition constant at a concentration of 5 uM on calf DNA polymerase alpha as a function of template primer dose. The assay is classed as nucleic-acid assay, Bos taurus. In short, it runs like this: as §4
Assay [12] has as its target T1, DNA polymerase beta. Put plainly: Inhibition constant at a concentration of 10 uM on rat DNA polymerase beta as a function of template primer dose. An outline of the steps:
as §4

Structures are written as SMILES.

What is called IC50 is the concentration that gives 50% inhibition. The low end stands for greater potency in that assay, the high end for weaker potency in that assay. As to `C[C@H](CCC(=O)O)[C@H]1CC[C@H]2[C@@H]3CCC4C[C@@H](OC(=O)CCNC(=O)CCCCCNC(=O)CCCCC5SCC6NC(=O)NC65)CC[C@]4(C)[C@H]3CC[C@]12C` (stereo partly specified), the IC50 in the assay on Nucleic Acid [1] was determined as 42 µM; on DNA polymerase beta [2], 46 µM.
As a reminder, the Ki is the equilibrium dissociation constant of an inhibitor or competing ligand from its target. Read a high Ki as lower affinity. For `C[C@H](CCC(=O)O)[C@H]1CC[C@H]2[C@@H]3CCC4C[C@@H](O)CC[C@]4(C)[C@H]3CC[C@]12C` (stereo partly specified), the Ki at Nucleic Acid [3] came out at 15.3 µM; at DNA polymerase beta [4] it was 6.6 µM; at DNA polymerase beta [5] it was 4.7 µM; at Nucleic Acid [6], 22.5 µM. The IC50 came out at 40 µM in the assay on Nucleic Acid [1] and 11 µM on DNA polymerase beta [2].
`C[C@H](CCC(=O)O)[C@H]1CC[C@H]2[C@@H]3CCC4C[C@@H](OC(=O)CCNC(=O)CCCCC5SCC6NC(=O)NC65)CC[C@]4(C)[C@H]3CC[C@]12C` (stereo partly specified): the IC50 with Nucleic Acid [1] was found to be 29 µM; at DNA polymerase beta [2], 31 µM.
Consider `C[C@H](CCC(=O)O)[C@H]1CC[C@H]2[C@@H]3CCC4C[C@@H](OC(=O)CCNC(=O)CCCCCNC(=O)CCCCCNC(=O)CCCCC5SCC6NC(=O)NC65)CC[C@]4(C)[C@H]3CC[C@]12C` (stereo partly specified), for which the IC50 came out at 10 µM against Nucleic Acid [7] and 32 µM against DNA polymerase beta [10]. Besides, the Ki came to 20.1 µM at DNA polymerase beta [8], 5.5 µM at Nucleic Acid [9], 7.7 µM on Nucleic Acid [11] and 12.8 µM at DNA polymerase beta [12].

(Values after ChEMBL document CHEMBL1135021, “Biotinylated lithocholic acids for affinity chromatography of mammalian DNA polymerases alpha and beta” (Bioorg Med Chem Lett, 2002).)
